Experiments:
[1] = target: T1, Amine oxidase [copper-containing] 3 (Homo sapiens) (UniProt Q16853); test: Inhibition of SSAO in human plasma assessed as reduction of H2O2 production from oxidative deamination of benzylamine at 10 uM preincubated for 2 hrs followed by substrate addition measured every 2 mins for 1 hr by amplex red reagent-based fluorescence assay relative to control
T1 sequence (whole entry): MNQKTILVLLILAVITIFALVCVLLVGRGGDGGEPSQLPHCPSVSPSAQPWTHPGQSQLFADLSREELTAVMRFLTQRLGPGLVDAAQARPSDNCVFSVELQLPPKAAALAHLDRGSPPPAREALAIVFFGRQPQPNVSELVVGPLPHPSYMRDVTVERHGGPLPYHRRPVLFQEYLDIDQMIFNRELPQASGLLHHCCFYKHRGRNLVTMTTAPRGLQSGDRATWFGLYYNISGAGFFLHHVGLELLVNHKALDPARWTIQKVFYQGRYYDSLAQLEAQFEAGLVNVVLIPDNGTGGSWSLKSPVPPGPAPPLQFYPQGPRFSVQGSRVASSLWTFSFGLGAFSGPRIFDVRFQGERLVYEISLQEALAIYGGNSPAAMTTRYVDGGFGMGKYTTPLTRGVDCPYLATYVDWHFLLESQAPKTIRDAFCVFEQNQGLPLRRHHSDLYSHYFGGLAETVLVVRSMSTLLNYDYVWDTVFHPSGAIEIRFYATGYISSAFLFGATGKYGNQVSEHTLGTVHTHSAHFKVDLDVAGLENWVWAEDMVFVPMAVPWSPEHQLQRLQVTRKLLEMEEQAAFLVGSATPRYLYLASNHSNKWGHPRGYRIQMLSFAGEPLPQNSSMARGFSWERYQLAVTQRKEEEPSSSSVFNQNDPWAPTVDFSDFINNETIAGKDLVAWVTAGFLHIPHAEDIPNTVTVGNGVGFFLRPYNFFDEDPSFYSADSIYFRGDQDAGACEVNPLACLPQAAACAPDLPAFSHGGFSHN
Summary of the method: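 Endogenous SSAO in human plasma was the enzyme source and benzylamine the substrate. After a 2 h preincubation with compound, percent inhibition was calculated relative to a vehicle control and to a control containing 1 μM of the known SSAO inhibitor PXS-4681A.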

[2] = target: T2, Lysyl oxidase homolog 2 (Homo sapiens) (UniProt Q9Y4K0); test: Irreversible inhibition of human LOXL2 assessed as catalytic activity preincubated for 2 hrs followed by substrate addition measured every 2 mins for 1 hr by amplex red reagent-based fluorescence assay relative to control; parameters: concentration or dose not given beside the values
T2 sequence (whole entry): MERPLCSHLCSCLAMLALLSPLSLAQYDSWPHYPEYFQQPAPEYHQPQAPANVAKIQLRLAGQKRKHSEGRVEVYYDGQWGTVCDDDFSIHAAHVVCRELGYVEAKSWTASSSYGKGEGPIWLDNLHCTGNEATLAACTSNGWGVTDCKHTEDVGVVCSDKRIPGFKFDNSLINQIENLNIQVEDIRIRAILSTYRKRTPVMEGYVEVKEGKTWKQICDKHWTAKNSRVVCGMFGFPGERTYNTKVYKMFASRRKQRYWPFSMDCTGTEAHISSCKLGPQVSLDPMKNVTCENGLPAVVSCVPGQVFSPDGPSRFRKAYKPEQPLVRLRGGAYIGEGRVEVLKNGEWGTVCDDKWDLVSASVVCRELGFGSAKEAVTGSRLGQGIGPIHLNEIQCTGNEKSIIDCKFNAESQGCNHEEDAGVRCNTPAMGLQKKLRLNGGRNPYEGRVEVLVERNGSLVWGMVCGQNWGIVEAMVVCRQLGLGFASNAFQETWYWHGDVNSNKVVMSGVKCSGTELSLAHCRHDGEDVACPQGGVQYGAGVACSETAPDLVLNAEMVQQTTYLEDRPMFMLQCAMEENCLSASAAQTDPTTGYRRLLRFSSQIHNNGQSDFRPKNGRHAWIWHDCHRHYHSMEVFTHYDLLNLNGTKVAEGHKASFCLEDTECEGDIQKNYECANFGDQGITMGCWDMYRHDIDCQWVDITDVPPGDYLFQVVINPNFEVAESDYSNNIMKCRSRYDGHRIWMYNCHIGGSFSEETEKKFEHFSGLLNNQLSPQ

[3] = target: T3, Lysyl oxidase homolog 2 (Mus musculus) (UniProt P58022); test: (§1) Inhibition of recombinant mouse LOXL2 expressed in mouse whole blood assessed as reduction of H2O2 production from oxidative deamination of DAP preincubated for 2 hrs followed by substrate addition measured every 2 mins for 1 hr by amplex red reagent-based fluorescence assay
T3 sequence (whole entry): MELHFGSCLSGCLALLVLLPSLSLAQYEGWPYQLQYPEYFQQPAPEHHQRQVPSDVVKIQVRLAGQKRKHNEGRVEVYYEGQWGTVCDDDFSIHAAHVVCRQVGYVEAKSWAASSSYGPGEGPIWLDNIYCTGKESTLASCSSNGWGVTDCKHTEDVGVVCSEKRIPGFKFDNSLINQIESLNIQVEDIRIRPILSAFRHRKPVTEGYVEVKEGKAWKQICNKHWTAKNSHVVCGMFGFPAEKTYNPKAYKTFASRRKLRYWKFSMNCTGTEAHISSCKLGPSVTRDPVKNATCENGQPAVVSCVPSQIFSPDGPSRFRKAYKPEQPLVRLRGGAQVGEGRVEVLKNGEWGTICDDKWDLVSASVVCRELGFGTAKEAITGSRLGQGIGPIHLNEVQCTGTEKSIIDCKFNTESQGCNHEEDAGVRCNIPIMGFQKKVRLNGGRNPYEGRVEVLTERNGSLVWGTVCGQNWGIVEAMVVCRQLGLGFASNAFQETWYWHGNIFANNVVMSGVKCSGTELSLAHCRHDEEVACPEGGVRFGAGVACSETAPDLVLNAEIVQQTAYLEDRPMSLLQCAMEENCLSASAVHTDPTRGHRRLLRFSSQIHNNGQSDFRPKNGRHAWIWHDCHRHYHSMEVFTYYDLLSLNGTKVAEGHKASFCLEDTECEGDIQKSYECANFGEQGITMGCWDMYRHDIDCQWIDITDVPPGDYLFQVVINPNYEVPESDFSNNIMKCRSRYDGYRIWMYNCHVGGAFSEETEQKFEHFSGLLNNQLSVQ

Lysyl oxidase homolog 2 = target: T4, Lysyl oxidase homolog 2 (Mus musculus, UniProt P58022); test: as §1
T4 sequence (P58022 whole entry): T3 sequence (whole entry)

Cl.NCc1cc(Oc2cccc(C(=O)N3C[C@@H](O)[C@H](F)C3)c2)nc(C(F)(F)F)c1 (racemic)
inhibition [1]: 16%
inhibition [2]: 97%
IC90 [3]: 5.6 µM
IC50 (Lysyl oxidase homolog 2): 0.86 µM

Reference: ChEMBL document CHEMBL4049456, “Identification of 4-(Aminomethyl)-6-(trifluoromethyl)-2-(phenoxy)pyridine Derivatives as Potent, Selective, and Orally Efficacious Inhibitors of the Copper-Dependent Amine Oxidase, Lysyl Oxidase-Like 2 (LOXL2)” (J Med Chem, 2017)
